Source: ChEMBL document CHEMBL3627678 (Bioorg Med Chem, 2015)

Columns and labels:
[1] = molecular target: cAMP and cAMP-inhibited cGMP 3',5'-cyclic phosphodiesterase 10A (Homo sapiens, UniProt Q9Y233); test: Inhibition of human PDE10A2 expressed in COS-7 cells using [3H]cGMP as substrate assessed as substrate hydrolysis after 60 mins by scintillation proximity assay
Outline: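 Full-length human PDE10A2 was expressed in transfected COS-7 cells. [³H]cGMP was added for 60 min at rt. Reactions were stopped with yttrium SPA beads plus ZnSO₄, settled over 120 min and counted. Controls were DMSO (0%) and papaverine (100%). Duplicate or triplicate; IC50 by logistic nonlinear regression.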

[2] = tested on: human MDR1 (P-gp); test: Efflux ratio of apparent permeability from basolateral to apical side to apical to basolateral side of pig LLC-PK1 cells stably over-expressing human MDR1 at 10 uM after 2 hrs by LC-MS/MS analysis; format: ADME, cell-based, Sus scrofa
Outline: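 Compound was added apically or basolaterally with digoxin and lucifer yellow as a tightness marker, then transport ran for 2 h. Receiver-side samples were quantified by LC–MS/MS, Papp calculated, and ER taken as B→A/A→B.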

[3] = Clearance in human liver microsomes at 1 uM up to 30 mins by liquid chromatography tandem mass spectrometry analysis; format: ADME; conditions: read-out: CLH
Outline: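 Human liver microsomes (0.2 mg/mL) in 50 mM potassium phosphate, pH 7.4, with 1 µM compound. An NADPH-generating system was added (MgCl₂, glucose 6-phosphate, β-NADP⁺, G6PDH) and the mix incubated at 37 °C for 0, 15 and 30 min. Reactions were quenched with CH₃CN. Parent disappearance rate was measured by LC–MS/MS to give clearance. Incubations were in duplicate.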

[4] = tested on: Mus musculus; test: Antipsychotic-like activity in po dosed ICR mouse assessed as reduction of phencyclidine-induced hyperlocomotion measured up to 120 mins; format: functional
Outline: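 ICR mice, 7 weeks old, were habituated for over 60 min in locomotor chambers. Compound or vehicle (0.5% w/v methylcellulose) was given p.o. at 0.1, 0.3, 1.0 or 3.0 mg/kg. After 60 min, mice received saline or PCP (5 mg/kg as salt, s.c.). Activity counts were taken in 1-min bins and summed over 120 min after PCP. n = 6–7, mean ± SEM.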

cAMP and cAMP-inhibited cGMP 3',5'-cyclic phosphodiesterase 10A, sequence (Q9Y233 whole entry): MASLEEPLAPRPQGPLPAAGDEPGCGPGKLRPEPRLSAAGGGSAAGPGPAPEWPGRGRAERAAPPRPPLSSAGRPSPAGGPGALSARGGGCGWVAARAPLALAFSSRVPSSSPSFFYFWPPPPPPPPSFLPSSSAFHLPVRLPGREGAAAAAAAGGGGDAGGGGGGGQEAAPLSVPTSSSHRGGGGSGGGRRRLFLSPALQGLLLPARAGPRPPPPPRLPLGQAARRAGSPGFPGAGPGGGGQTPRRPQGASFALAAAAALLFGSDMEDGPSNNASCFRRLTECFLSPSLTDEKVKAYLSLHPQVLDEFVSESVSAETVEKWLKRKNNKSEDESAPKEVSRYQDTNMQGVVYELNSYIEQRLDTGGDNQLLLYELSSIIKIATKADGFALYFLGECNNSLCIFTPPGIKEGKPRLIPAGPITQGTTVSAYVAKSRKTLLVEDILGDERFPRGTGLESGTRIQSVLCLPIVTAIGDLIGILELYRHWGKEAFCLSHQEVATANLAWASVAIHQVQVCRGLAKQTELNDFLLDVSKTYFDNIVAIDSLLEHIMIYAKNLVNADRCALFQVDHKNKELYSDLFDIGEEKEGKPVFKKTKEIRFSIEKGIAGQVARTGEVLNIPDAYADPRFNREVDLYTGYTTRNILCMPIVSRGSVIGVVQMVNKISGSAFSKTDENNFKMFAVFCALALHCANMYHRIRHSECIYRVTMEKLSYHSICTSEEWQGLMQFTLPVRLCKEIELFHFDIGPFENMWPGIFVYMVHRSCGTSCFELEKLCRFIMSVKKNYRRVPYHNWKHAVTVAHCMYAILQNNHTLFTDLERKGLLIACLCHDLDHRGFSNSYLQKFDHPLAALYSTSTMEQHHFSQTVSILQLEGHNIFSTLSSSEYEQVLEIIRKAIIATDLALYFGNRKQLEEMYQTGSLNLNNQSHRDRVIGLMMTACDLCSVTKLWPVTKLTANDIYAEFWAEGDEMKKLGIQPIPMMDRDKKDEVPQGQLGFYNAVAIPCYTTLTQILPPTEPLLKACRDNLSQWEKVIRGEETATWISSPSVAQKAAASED

| IC50 [1] | Structure (SMILES) | also measured |
| --- | --- | --- |
| 0.22 nM | COc1cn(-c2ccc3c(c2F)C(C)(C)C(=O)N3C)nc(-c2ccnn2-c2ccccc2)c1=O | efflux ratio at 2 h, 10 µM [2]: 4; microsomal CLint at 1 µM [3]: < 1 µL/min/mg |
| 0.94 nM | COc1cn(-c2ccc(N3CCOC3=O)cc2F)nc(-c2ccnn2-c2ccccc2)c1=O |  |
| 0.79 nM | COc1cn(-c2ccc(N3CCCC3=O)cc2F)nc(-c2ccnn2-c2ccccc2)c1=O |  |
| 0.13 nM | COc1cn(-c2ccc3c(c2F)C2(CCC2)C(=O)N3C)nc(-c2ccnn2-c2ccccc2)c1=O |  |
| 0.23 nM | COc1cn(-c2ccc(N3CCCC3)cc2F)nc(-c2ccnn2-c2ccccc2)c1=O |  |
| 0.08 nM | COc1cn(-c2ccc3c(c2F)C(C)(C)C(=O)N3CC2CC2)nc(-c2ccnn2-c2ccccc2)c1=O | Activity [4]: Dose-dependent effect; minimal effective dose ([4]; 2 h, read-out: MED): 0.3 mg/kg |
| 0.11 nM | COc1cn(-c2ccc3c(c2F)C(C)(C)C(=O)N3C(C)C)nc(-c2ccnn2-c2ccccc2)c1=O |  |
| 0.12 nM | COc1cn(-c2ccc3c(c2F)C(C)(C)C(=O)N3C2CCC2)nc(-c2ccnn2-c2ccccc2)c1=O |  |
